# Columns and labels:
# [1] = Solubility of the compound in distilled water at pH 2.1; format: physicochemical
# [2] = Oral bioavailability in rat at 10.7 mg/kg; format: ADME, organism-based; conditions: in vivo
# Summary of the method: (§1)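 Both routes were formulated at 1.0 mg/mL in 50% PEG. Parameters reported are Vd, AUCpo, oral bioavailability, clearance and half-life.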
# [3] = Solubility of the compound in distilled water at pH 7.4; format: physicochemical
# [4] = test system: Human immunodeficiency virus 1; assay: Antiviral activity against wild type HIV1 LAI infected in human CEM174 cells assessed as inhibition of viral replication preincubated for 1 hr prior to viral infection measured after 5 days; format: functional, organism-based; conditions: Human immunodeficiency virus 1, LAI
# [5] = Cytotoxicity against human CEM174 cells assessed as cell viability; format: cell-based
# Summary of the method: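 Values are geometric means of two determinations, each within 25% of the mean.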
# [6] = AUC in rat at 10.7 mg/kg, po; format: ADME, organism-based; parameters: dose 10.7 mg/kg, route oral; conditions: plasma; summary of the method: as §1
# [7] = molecular target: Human immunodeficiency virus type 1 reverse transcriptase (Human immunodeficiency virus 1, UniProt Q72547); assay: Inhibition of RNA-dependent DNA polymerase activity of wild type N-terminal His6x-tagged HIV 1 reverse transcriptase p66/p51 expressed in Escherichia coli (DE3) rosetta cells preincubated for 30 mins by SPA assay
# [8] = Half life in rat at 1.10 mg/kg, iv and 10.7 mg/kg, po; format: ADME, organism-based; conditions: in vivo; summary of the method: as §1
# [9] = molecular target: Human immunodeficiency virus type 1 reverse transcriptase (Human immunodeficiency virus 1, UniProt Q72547, K103N); assay: Inhibition of RNA-dependent DNA polymerase activity of N-terminal His6x-tagged HIV 1 reverse transcriptase K103N mutant expressed in Escherichia coli (DE3) rosetta cells preincubated for 30 mins by SPA assay
# [10] = Volume of distribution in rat at 1.10 mg/kg, iv and 10.7 mg/kg, po; format: ADME, organism-based; conditions: in vivo, 1.1 mg/kg; summary of the method: as §1
# [11] = molecular target: Human immunodeficiency virus type 1 reverse transcriptase (Human immunodeficiency virus 1, UniProt Q72547, Y181C); assay: Inhibition of RNA-dependent DNA polymerase activity of N-terminal His6x-tagged HIV 1 reverse transcriptase Y181C mutant expressed in Escherichia coli (DE3) rosetta cells preincubated for 30 mins by SPA assay
# [12] = Clearance in rat at 1.10 mg/kg, iv and 10.7 mg/kg, po; format: ADME, organism-based; conditions: in vivo, 1.1 mg/kg; summary of the method: as §1
# [13] = Oral bioavailability in rat at 10.9 mg/kg; format: ADME, organism-based; conditions: in vivo
# Summary of the method: (§2)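 The iv and po formulation was 1.0 mg/mL in 40% PEG. Vd, AUCpo, F, clearance and t1/2 were derived.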
# [14] = Volume of distribution in rat at 1.19 mg/kg, iv and 10.9 mg/kg, po; format: ADME, organism-based; conditions: in vivo; summary of the method: as §2
# [15] = Clearance in rat at 1.19 mg/kg, iv and 10.9 mg/kg, po; format: ADME, organism-based; conditions: in vivo; summary of the method: as §2
# [16] = Half life in rat at 1.19 mg/kg, iv and 10.9 mg/kg, po; format: ADME, organism-based; conditions: in vivo; summary of the method: as §2
# [17] = AUC in rat at 10.9 mg/kg, po; format: ADME, organism-based; parameters: dose 10.9 mg/kg, route oral; conditions: plasma; summary of the method: as §2
# [18] = Volume of distribution in rat at 0.94 mg/kg, iv and 9.44 mg/kg, po; format: ADME, organism-based; conditions: in vivo
# Summary of the method: (§3)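 Rats given a single iv dose of 0.94 mg/kg and a single oral dose of 9.44 mg/kg. Both iv and po formulations were 1.0 mg/mL in 20% HP-β-CD. Vd, oral AUC, F, clearance and t1/2 were derived from plasma exposure.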
# [19] = Induction of CYP3A4 mRNA expression in human Fa2N-4 cells up to 10 uM after 24 hrs; format: ADME, cell-based; conditions: fa2n-4, 24 h
# [20] = Clearance in rat at 0.94 mg/kg, iv and 9.44 mg/kg, po; format: ADME, organism-based; conditions: in vivo; summary of the method: as §3
# [21] = Half life in rat at 0.94 mg/kg, iv and 9.44 mg/kg, po; format: ADME, organism-based; conditions: in vivo; summary of the method: as §3
# [22] = Oral bioavailability in rat at 9.44 mg/kg; format: ADME, organism-based; conditions: in vivo; summary of the method: as §3
# [23] = AUC in rat 9.44 mg/kg, po; format: ADME, organism-based; parameters: dose 9.44 mg/kg, route oral; conditions: plasma; summary of the method: as §3
# [24] = Solubility of the compound in distilled water; format: physicochemical
# Summary of the method: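 Solubility was measured on the HCl salt in distilled water.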
# [25] = test system: Human immunodeficiency virus 1; assay: Resistant ratio of IC50 for HIV 1 reverse transcriptase Y181C mutant to IC50 for wild type HIV 1 reverse transcriptase
# Summary of the method: (§4)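 Fold resistance is IC50 against the mutant RT divided by IC50 against wild-type RT. Both IC50s come from the RNA-dependent DNA polymerase inhibition assay, each taken as the geometric mean of two determinations.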
# [26] = test system: Human immunodeficiency virus type 1 reverse transcriptase (Human immunodeficiency virus 1), Q72547 [UNDEFINED MUTATION]; assay: Resistant ratio of IC50 for HIV 1 reverse transcriptase K103N mutant to IC50 for wild type HIV 1 reverse transcriptase; summary of the method: as §4
# [27] = molecular target: Voltage-gated inwardly rectifying potassium channel KCNH2 (Homo sapiens, UniProt Q12809); assay: Inhibition of recombinant human ERG channel IKr expressed in CHO cells by patch clamp assay
# Sequence of Voltage-gated inwardly rectifying potassium channel KCNH2 (Q12809 whole entry): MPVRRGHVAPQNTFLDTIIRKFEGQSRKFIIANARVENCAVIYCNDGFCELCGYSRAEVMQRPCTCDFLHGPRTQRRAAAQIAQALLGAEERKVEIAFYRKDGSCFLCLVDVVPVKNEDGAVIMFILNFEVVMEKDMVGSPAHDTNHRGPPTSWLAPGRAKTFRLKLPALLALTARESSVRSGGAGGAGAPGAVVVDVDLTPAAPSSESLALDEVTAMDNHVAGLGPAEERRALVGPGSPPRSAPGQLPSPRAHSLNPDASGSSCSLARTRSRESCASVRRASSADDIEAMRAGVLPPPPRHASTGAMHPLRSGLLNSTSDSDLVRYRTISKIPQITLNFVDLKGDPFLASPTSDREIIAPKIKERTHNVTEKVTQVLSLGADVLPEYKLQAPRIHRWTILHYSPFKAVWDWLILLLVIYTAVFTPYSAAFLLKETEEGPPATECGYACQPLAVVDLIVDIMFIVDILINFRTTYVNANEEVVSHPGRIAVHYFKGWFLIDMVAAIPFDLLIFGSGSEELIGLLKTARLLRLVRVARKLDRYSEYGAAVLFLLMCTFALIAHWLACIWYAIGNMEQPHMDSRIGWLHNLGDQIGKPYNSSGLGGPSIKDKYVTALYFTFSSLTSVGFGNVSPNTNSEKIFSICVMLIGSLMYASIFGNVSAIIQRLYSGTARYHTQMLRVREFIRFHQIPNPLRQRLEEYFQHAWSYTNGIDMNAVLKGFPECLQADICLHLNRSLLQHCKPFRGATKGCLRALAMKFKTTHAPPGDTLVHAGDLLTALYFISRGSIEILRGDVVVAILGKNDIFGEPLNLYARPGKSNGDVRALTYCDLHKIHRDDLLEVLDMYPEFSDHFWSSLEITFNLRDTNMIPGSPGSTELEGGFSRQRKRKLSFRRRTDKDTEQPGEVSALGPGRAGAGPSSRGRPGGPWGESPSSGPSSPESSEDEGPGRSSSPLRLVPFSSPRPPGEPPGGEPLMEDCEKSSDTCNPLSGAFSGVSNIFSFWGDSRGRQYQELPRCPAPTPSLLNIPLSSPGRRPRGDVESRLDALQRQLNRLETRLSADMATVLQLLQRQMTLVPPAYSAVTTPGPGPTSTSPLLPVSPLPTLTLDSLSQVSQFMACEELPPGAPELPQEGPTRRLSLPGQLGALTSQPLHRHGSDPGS
compound,measurement,setting,value
Cc1cc(C#N)ccc1-c1ccnc(NCc2n[nH]c3nc(N)ccc23)c1,solubility,[1],> 884 µM
same,bioavailability,[2],72%
same,solubility,[3],0.34 µM
same,EC50,[4],1.9 nM
same,CC50,[5],> 10000 nM
same,AUC,[6],20 µM·h
same,IC50,[7],5.9 nM
same,half-life,[8],2.5 h
same,IC50,[9],36 nM
same,Vd,[10],1.26 L/kg
same,IC50,[11],16 nM
same,clearance,[12],14 mL/min/kg
Cc1ccccc1-c1cncc(NCc2cc(-c3ccccc3)[nH]n2)n1,EC50,[4],910 nM
same,CC50,[5],> 10000 nM
Cc1ccccc1-c1cccc(NCc2cc(-c3ccccc3)[nH]n2)n1,EC50,[4],> 10000 nM
same,CC50,[5],> 10000 nM
Cc1cc(C#N)ccc1-c1ccnc(NCc2n[nH]c(-c3ccccc3)c2Cl)c1,solubility,[1],45 µM
same,solubility,[3],2.1 µM
same,bioavailability,[13],71%
same,EC50,[4],6.8 nM
same,Vd,[14],2.08 L/kg
same,CC50,[5],> 10000 nM
same,IC50,[7],5.1 nM
same,clearance,[15],8.7 mL/min/kg
same,IC50,[9],11 nM
same,IC50,[11],6.3 nM
same,half-life,[16],3.1 h
same,AUC,[17],34 µM·h
Cc1cc(C#N)ccc1-c1cnnc(NCc2cc(-c3ccccc3)[nH]n2)n1,EC50,[4],1.7 nM
same,CC50,[5],> 10000 nM
Cc1ccccc1-c1cncc(NCc2cc(-c3ccccc3)[nH]n2)c1,EC50,[4],1200 nM
same,CC50,[5],> 10000 nM
Cc1ccccc1-c1cnnc(NCc2cc(-c3ccccc3)[nH]n2)n1,EC50,[4],124 nM
same,CC50,[5],> 10000 nM
Cc1ccccc1-c1cccc(NCc2cc(-c3ccccc3)[nH]n2)c1,EC50,[4],2200 nM
same,CC50,[5],> 10000 nM
Cc1cc(C#N)ccc1-c1ccnc(NCc2n[nH]c3ncccc23)c1,solubility,[1],> 881 µM
same,solubility,[3],3.7 µM
same,EC50,[4],1.1 nM
same,CC50,[5],> 10000 nM
same,IC50,[7],1.2 nM
same,IC50,[9],10 nM
same,IC50,[11],5.6 nM
Cc1cc(C#N)ccc1-c1ccnc(NCc2n[nH]c3nc(F)ccc23)c1,solubility,[3],1.8 µM
same,EC50,[4],0.35 nM
same,CC50,[5],> 10000 nM
same,IC50,[7],1.9 nM
same,IC50,[9],10 nM
same,IC50,[11],7.7 nM
Cc1cc(C#N)ccc1-c1ccnc(NCc2n[nH]c(-c3ccccn3)c2Cl)c1,Vd,[18],1.1 L/kg
same,solubility,[1],132 µM
same,Activity,[19],Not Active
same,clearance,[20],8.2 mL/min/kg
same,solubility,[3],1.1 µM
same,EC50,[4],0.2 nM
same,half-life,[21],2 h
same,CC50,[5],> 10000 nM
same,bioavailability,[22],127%
same,IC50,[7],3 nM
same,IC50,[9],16 nM
same,IC50,[11],7.9 nM
same,AUC,[23],67 µM·h
Cc1cc(C#N)ccc1-c1ccnc(NCc2cc(-c3ccccc3)[nH]n2)c1,EC50,[4],0.8 nM
same,CC50,[5],> 10000 nM
Cc1cc(C#N)ccc1-c1ccnc(NCc2n[nH]c3nc(N)ccc23)c1.Cl,solubility,[24],> 4220 µM
N#Cc1cc(Cl)cc(Oc2cc(OCc3n[nH]c4nc(N)ccc34)ccc2Cl)c1,CC50,[5],> 10000 nM
Cc1cc(C#N)ccc1-c1ccnc(NCc2n[nH]c(-c3ccccn3)c2Cl)c1.Cl,solubility,[24],100 µM
c1ccc(-c2cnnc(NCc3cc(-c4ccccc4)[nH]n3)n2)cc1,EC50,[4],1290 nM
same,CC50,[5],> 10000 nM
c1ccc(-c2cc(CNc3nncc(-c4cccc5ccccc45)n3)n[nH]2)cc1,EC50,[4],265 nM
same,CC50,[5],> 10000 nM
Cc1cccc(C)c1-c1cnnc(NCc2cc(-c3ccccc3)[nH]n2)n1,EC50,[4],3.2 nM
same,CC50,[5],> 10000 nM
Cc1cccc(-c2cnnc(NCc3cc(-c4ccccc4)[nH]n3)n2)c1,EC50,[4],2300 nM
same,CC50,[5],> 10000 nM
Cc1cc(C#N)ccc1-c1ccnc(NCc2cc(-c3ccccn3)[nH]n2)c1,solubility,[1],> 545 µM
same,solubility,[3],0.71 µM
same,EC50,[4],3.6 nM
same,CC50,[5],> 10000 nM
same,IC50,[7],10 nM
same,Ratio IC50,[25],8.4
same,IC50,[9],134 nM
same,IC50,[11],84 nM
same,Ratio IC50,[26],13
same,IC50,[27],1100 nM
Cc1ccccc1-c1ccnc(NCc2cc(-c3ccccc3)[nH]n2)c1,EC50,[4],149 nM
same,CC50,[5],> 10000 nM
Cc1ccnc2c1NC(=O)c1cccnc1N2C1CC1 [NEVIRAPINE],EC50,[4],150 nM
same,CC50,[5],> 10000 nM
Cc1cc(C#N)ccc1-c1cncc(NCc2cc(-c3ccccc3)[nH]n2)c1,EC50,[4],16 nM
same,CC50,[5],> 10000 nM
Cc1cc(C#N)ccc1-c1ccnc(NCc2cc(-c3ccccc3)[nH]n2)n1,EC50,[4],4.3 nM
same,CC50,[5],> 10000 nM
Cc1ccccc1-c1ccnc(NCc2cc(-c3ccccc3)[nH]n2)n1,EC50,[4],366 nM
same,CC50,[5],> 10000 nM
Cc1ccc(-c2cnnc(NCc3cc(-c4ccccc4)[nH]n3)n2)cc1,EC50,[4],> 10000 nM
same,CC50,[5],> 10000 nM

# From ChEMBL document CHEMBL2146480, “Discovery of Phenylaminopyridine Derivatives as Novel HIV-1 Non-nucleoside Reverse Transcriptase Inhibitors” (ACS Med Chem Lett, 2012)
